# Measured values published in paper PMC5616206 (Toxicology Reports, 2016).
# Entries after “also recorded” stand apart in the source; their conditions may differ. Read-outs that look alike come from different tables or passages of the source.
# Legend:
# [1] = In vitro metabolism by rat liver microsomes; type: in vitro ADME, Sprague-Dawley rat; settings: S9229 incubation, relative to S9229 at time = 0
# [2] = In vitro metabolism by human liver microsomes; type: in vitro ADME; settings: S9229 incubation, relative to S9229 at time = 0
# [3] = Pharmacokinetics of S9229 in rats, single iv or oral dose; type: in vivo, Sprague-Dawley rats; settings: for AUC(0-t) / Cmax / Tmax / Vd / clearance / half-life / bioavailability: Sprague-Dawley, rat, plasma; for AUC0-24hr Ratio / Cmax Ratio: vs 10 mg/kg dose
# Method in brief: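 Sprague-Dawley rats, 4/sex, received a 1 mg/kg bw IV bolus in 1% ethanol in saline, with tail-vein sampling from 2 min to 8 h. Oral groups (3/sex/group) were gavaged once with 10, 30 or 100 mg/kg bw in 1% methylcellulose and sampled from 15 min to 24 h. Plasma was assayed for parent and metabolites.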
# [4] = In vivo metabolism of S9229 in rats; parameters: species or system Sprague-Dawley rats; settings: rat plasma, 1 h time point, 100 mg/kg bw oral
# [5] = test system: S. typhimurium strains TA98, TA100, TA1535, TA1537 and E. coli strain WP2 uvrA; assay: Bacterial reverse mutation test; type: cell-based; settings: 50–5000 μg/plate, plate incorporation, ±S9
# Method in brief: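 The assay followed OECD Guideline 471 and used S. typhimurium TA98, TA100, TA1535 and TA1537 and E. coli WP2 uvrA. It was run with and without S9 from livers of Aroclor 1254-treated Sprague-Dawley rats. One compound was tested at 21–5000 μg/plate by plate incorporation and pre-incubation. The other was tested at 50–5000 μg/plate in an initial toxicity-mutation test and a confirmatory mutation test.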
# [6] = test system: Male and Female Hsd:ICR (CD-1) mice, bone marrow PCEs; assay: In vivo micronucleus assay in mice, S9229
# Method in brief: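 Hsd:ICR (CD-1) mice were gavaged once with the test compound suspended in 1% methylcellulose (20 mL/kg) in both the range-finding and definitive phases. The definitive phase used 0, 500, 624, 1352 and 2000 mg/kg bw, 5/sex/group, with bone marrow sampled at 24 h. Additional vehicle, 1352 and 2000 groups were sampled at 48 h. Femoral marrow smears were stained with acridine orange and scored for mnPCEs and PCE/TE ratio. Cyclophosphamide 50 mg/kg was the positive control.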
# [7] = test system: Primary human lymphocytes; settings: for dose with substantial toxicity (at least 50% reduction in mitotic index): preliminary toxicity test
# [8] = oral gavage 10 mg/kg bw, female
# [9] = oral gavage 30 mg/kg bw, female
# [10] = oral gavage 100 mg/kg bw, female
smiles,measurement,setting,value
"COC[C@@H](CC(C)C)NC(=O)c1ccc(C)c(C)c1 [S9229, (R)-N-(1-methoxy-4-methylpentan-2-yl)-3,4-dimethylbenzamide]",% MS (EIC) Peak Area,[1]; 10 min,36.4%
same,% MS (EIC) Peak Area,[1]; 20 min,1.93%
same,% MS (EIC) Peak Area,[2]; 10 min,86.9%
same,% MS (EIC) Peak Area,[2]; 20 min,70.6%
same,% MS (EIC) Peak Area,[2]; 60 min,~22.6%
same,AUC(0-t),"[3]; female, iv, 1 mg/kg",1730 ± 376 ng·h/mL
same,Cmax,"[3]; female, iv, 1 mg/kg",3940 ± 1070 ng/mL
same,Tmax,"[3]; female, iv, 1 mg/kg",1.8 min
same,Vd,"[3]; female, iv, 1 mg/kg",2.82 L/kg
same,clearance,"[3]; female, iv, 1 mg/kg",7.9 mL/min/kg
same,half-life,"[3]; female, iv, 1 mg/kg",260 ± 99 min
same,bioavailability,"[3]; female, po",0.09 to 0.1%
same,AUC(0-t),"[3]; female, po, 10 mg/kg",15.2 ± 11.2 ng·h/mL
same,Cmax,"[3]; female, po, 10 mg/kg",10.5 ± 13.9 ng/mL
same,Tmax,"[3]; female, po, 10 mg/kg",15 min
same,bioavailability,"[3]; female, po, 10 mg/kg",0.09%
same,half-life,"[3]; female, po, 10 mg/kg",57.6 ± 18 min
same,AUC(0-t),"[3]; female, po, 30 mg/kg",49.5 ± 31.7 ng·h/mL
same,Cmax,"[3]; female, po, 30 mg/kg",55.4 ± 43.9 ng/mL
same,Tmax,"[3]; female, po, 30 mg/kg",15 min
same,bioavailability,"[3]; female, po, 30 mg/kg",0.1%
same,half-life,"[3]; female, po, 30 mg/kg",109 ± 127 min
same,AUC(0-t),"[3]; female, po, 100 mg/kg",175 ± 169 ng·h/mL
same,Cmax,"[3]; female, po, 100 mg/kg",102 ± 124 ng/mL
same,Tmax,"[3]; female, po, 100 mg/kg",100 min
same,bioavailability,"[3]; female, po, 100 mg/kg",0.1%
same,half-life,"[3]; female, po, 100 mg/kg",61.8 ± 19.2 min
same,ratio of female/male AUC0-24hr,[3]; iv 1 mg/kg,1.02
same,ratio of female/male Cmax,[3]; iv 1 mg/kg,1.08
same,CL as % of hepatic blood flow,"[3]; iv, females",14.4%
same,CL as % of hepatic blood flow,"[3]; iv, males",13.9%
same,AUC(0-t),"[3]; male, iv, 1 mg/kg",1690 ± 416 ng·h/mL
same,Cmax,"[3]; male, iv, 1 mg/kg",3650 ± 1180 ng/mL
same,Tmax,"[3]; male, iv, 1 mg/kg",1.8 min
same,Vd,"[3]; male, iv, 1 mg/kg",3.47 L/kg
same,clearance,"[3]; male, iv, 1 mg/kg",7.65 mL/min/kg
same,half-life,"[3]; male, iv, 1 mg/kg",323 ± 130 min
same,bioavailability,"[3]; male, po",0.04 to 0.1%
same,AUC(0-t),"[3]; male, po, 10 mg/kg",11.3 ± 10 ng·h/mL
same,Cmax,"[3]; male, po, 10 mg/kg",19.4 ± 24 ng/mL
same,Tmax,"[3]; male, po, 10 mg/kg",15 min
same,bioavailability,"[3]; male, po, 10 mg/kg",0.07%
same,half-life,"[3]; male, po, 10 mg/kg",82.8 ± 76.8 min
same,AUC(0-t),"[3]; male, po, 30 mg/kg",20.6 ± 3.7 ng·h/mL
same,Cmax,"[3]; male, po, 30 mg/kg",11.9 ± 0.6 ng/mL
same,Tmax,"[3]; male, po, 30 mg/kg",15 min
same,bioavailability,"[3]; male, po, 30 mg/kg",0.04%
same,half-life,"[3]; male, po, 30 mg/kg",107 ± 41.4 min
same,AUC(0-t),"[3]; male, po, 100 mg/kg",175 ± 57.8 ng·h/mL
same,Cmax,"[3]; male, po, 100 mg/kg",52.3 ± 12 ng/mL
same,Tmax,"[3]; male, po, 100 mg/kg",49.8 min
same,bioavailability,"[3]; male, po, 100 mg/kg",0.1%
same,half-life,"[3]; male, po, 100 mg/kg",134 ± 65.4 min
same,AUC0-24hr Ratio,[3]; [8],1
same,Cmax Ratio,[3]; [8],1
same,AUC0-24hr Ratio,"[3]; oral gavage 10 mg/kg bw, male",1
same,Cmax Ratio,"[3]; oral gavage 10 mg/kg bw, male",1
same,AUC0-24hr Ratio,[3]; [9],3.26
same,Cmax Ratio,[3]; [9],5.28
same,AUC0-24hr Ratio,"[3]; oral gavage 30 mg/kg bw, male",1.82
same,Cmax Ratio,"[3]; oral gavage 30 mg/kg bw, male",0.61
same,AUC0-24hr Ratio,[3]; [10],11.5
same,Cmax Ratio,[3]; [10],9.68
same,AUC0-24hr Ratio,"[3]; oral gavage 100 mg/kg bw, male",15.5
same,Cmax Ratio,"[3]; oral gavage 100 mg/kg bw, male",2.70
same,parent compound as % of the total peak area,[4],less than 1%
same,"Reverse mutation (in vitro), Result",[5],not mutagenic; also recorded: Negative
same,"Micronucleus formation (in vivo), Result","[6]; 500, 624, 1352, 2000 mg/kg bw (oral)",neither clastogenic nor aneugenic; also recorded: Negative
same,well tolerated highest dose tested,"[6]; preliminary dose range finding, oral, male and female mice",2000 mg/kg bw
same,dose levels with visible precipitate in treatment medium,[7]; beginning of the treatment period,≥ 322 µg/mL
same,dose with substantial toxicity (at least 50% reduction in mitotic index),[7]; non-activated 20-h exposure,≥ 263 µg/mL
same,dose with substantial toxicity (at least 50% reduction in mitotic index),[7]; non-activated and S9-activated 4-h exposure,≥ 789 µg/mL
